ChEMBL document CHEMBL4229470, “Synthetic molecules for disruption of the MYC protein-protein interface” (Bioorg Med Chem, 2018)
Converted amounts (≈) assume the structure as drawn. The source made the active and inactive calls. The rule behind the calls is not given here.

What was measured:
[1] = Solubility in pH 6 MES buffer by dynamic light scattering assay; type: physicochemical
Procedure, shortened: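 Dynamic light scattering in MES, pH 6.0, with <0.1% DMSO.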

[2] = biological target: Myc proto-oncogene protein (Homo sapiens) (UniProt P01106); experiment: Binding affinity to His-tagged Myc (unknown origin) expressed in Escherichia coli BL21 at 10 uM by Bio-FET analysis relative to KJ-Pyr-9
Procedure, shortened: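 His-tagged MYC bHLH construct immobilized on a Bio-FET chip. Compounds at 10 μM in 3% DMSO in MES buffer; chip response at 10 μM normalized to a 10 μM reference ligand (saturating, maximal signal) run on each chip.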

c-Myc/Max (Homo sapiens) [3] = biological target: T1, c-Myc/Max (Homo sapiens) (UniProt P01106+P61244); experiment: Binding affinity to His-tagged Myc/Max (unknown origin) expressed in Escherichia coli BL21 at 10 uM by Bio-FET analysis
Procedure, shortened: (§1)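 Bio-FET chip screening at 10 μM against monomeric MAX (mMAX), MYC-MAX and MAX-MAX dimers. Heterodimers stabilized by a disulfide through a C-terminal cysteine introduced into the MYC bHLH and MAX constructs.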

[4] = biological target: Protein max (Homo sapiens) (UniProt P61244); experiment: Binding affinity to His-tagged monomeric Max (unknown origin) expressed in Escherichia coli BL21 at 10 uM by Bio-FET analysis; procedure, shortened: as §1
[5] = biological target: Protein max (Homo sapiens) (UniProt P61244); experiment: Binding affinity to His-tagged dimeric Max (unknown origin) expressed in Escherichia coli BL21 at 10 uM by Bio-FET analysis; procedure, shortened: as §1
c-Myc/Max (Homo sapiens) [6] = biological target: T1, c-Myc/Max (Homo sapiens); experiment: Inhibition of biotin-labeled EBOX dsDNA binding to Myc-Max (unknown origin) at 10 uM preincubated for 15 mins followed by test compound-protein mixture addition to biotin-labeled EBOX dsDNA immobilized chip measured over 2.5 mins by SPR analysis; type: protein-complex assay
Procedure, shortened: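 SPR. Disulfide-stabilized MYC-MAX dimer incubated with compound at 10 μM, then flowed over a DNA chip surface; sensorgram perturbation compared with vehicle control.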

dsDNA = experiment: Binding affinity to biotin-labeled EBOX dsDNA (unknown origin) at 10 uM measured over 2.5 mins by SPR analysis; type: nucleic-acid assay
Procedure, shortened: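 SPR check of compound alone flowed over the DNA surface, without protein.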

[7] = Drug metabolism in rat liver microsomes assessed as oxidized furan ion formation by measuring parent compound remaining at 5 uM after 3 mins by LC-MS analysis; type: ADME, microsome; details: 0.05 h
Procedure, shortened: (§2)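 Compounds incubated with rat liver microsomes at 37 °C for the indicated times; mass analysis monitoring the oxidized furan ion; recovery calculated from the AUC of the extracted ion.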

[8] = Drug metabolism in rat liver microsomes assessed as oxidized furan ion formation by measuring parent compound remaining at 5 uM after 7 mins by LC-MS analysis; type: ADME, microsome; procedure, shortened: as §2
[9] = Drug metabolism in rat liver microsomes assessed as oxidized furan ion formation by measuring parent compound remaining at 5 uM after 15 mins by LC-MS analysis; type: ADME, microsome; details: 0.25 h; procedure, shortened: as §2
[10] = Drug metabolism in rat liver microsomes assessed as oxidized furan ion formation by measuring parent compound remaining at 5 uM after 25 mins by LC-MS analysis; type: ADME, microsome; procedure, shortened: as §2
[11] = Drug metabolism in rat liver microsomes assessed as oxidized furan ion formation by measuring parent compound remaining at 5 uM after 45 mins by LC-MS analysis; type: ADME, microsome; details: 0.75 h; procedure, shortened: as §2
[12] = AUC (0 to infinity) in C57Bl6 mouse at 10 mg/kg, iv by LC-MS analysis; type: ADME, organism-based; parameters: dose 10 mg/kg, route intravenous, time infinity; details: in vivo
Procedure, shortened: (§3)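 Pharmacokinetic parameters determined in C57Bl6 mice.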

Mus musculus = experiment: AUMC (0 to infinity) in C57Bl6 mouse at 10 mg/kg, iv by LC-MS analysis; type: ADME, organism-based; details: in vivo; procedure, shortened: as §3
[13] = MRT in C57Bl6 mouse at 10 mg/kg, iv by LC-MS analysis; type: ADME, organism-based; details: in vivo; procedure, shortened: as §3
[14] = Clearance in C57Bl6 mouse at 10 mg/kg, iv by LC-MS analysis; type: ADME, organism-based; details: in vivo; procedure, shortened: as §3
[15] = Terminal half life in C57Bl6 mouse at 10 mg/kg, iv by LC-MS analysis; type: ADME, organism-based; details: in vivo, read-out: beta t1/2 (converted); procedure, shortened: as §3
[16] = Volume of distribution at steady state in C57Bl6 mouse at 10 mg/kg, iv by LC-MS analysis; type: ADME, organism-based; details: in vivo; procedure, shortened: as §3
[17] = Terminal half life in rat at 1 mg/kg, iv; type: ADME, organism-based; details: in vivo, read-out: beta t1/2 (converted)
[18] = AUC (0 to infinity) in rat at 1 mg/kg, iv; type: ADME, organism-based; parameters: dose 1 mg/kg, time infinity, route intravenous; details: in vivo
Rattus norvegicus = experiment: AUMC (0 to infinity) in rat at 1 mg/kg, iv; type: ADME, organism-based; details: in vivo
[19] = MRT in rat at 1 mg/kg, iv; type: ADME, organism-based; details: in vivo
[20] = Clearance in rat at 1 mg/kg, iv; type: ADME, organism-based; details: in vivo

Myc proto-oncogene protein (Homo sapiens), sequence (P01106 whole entry): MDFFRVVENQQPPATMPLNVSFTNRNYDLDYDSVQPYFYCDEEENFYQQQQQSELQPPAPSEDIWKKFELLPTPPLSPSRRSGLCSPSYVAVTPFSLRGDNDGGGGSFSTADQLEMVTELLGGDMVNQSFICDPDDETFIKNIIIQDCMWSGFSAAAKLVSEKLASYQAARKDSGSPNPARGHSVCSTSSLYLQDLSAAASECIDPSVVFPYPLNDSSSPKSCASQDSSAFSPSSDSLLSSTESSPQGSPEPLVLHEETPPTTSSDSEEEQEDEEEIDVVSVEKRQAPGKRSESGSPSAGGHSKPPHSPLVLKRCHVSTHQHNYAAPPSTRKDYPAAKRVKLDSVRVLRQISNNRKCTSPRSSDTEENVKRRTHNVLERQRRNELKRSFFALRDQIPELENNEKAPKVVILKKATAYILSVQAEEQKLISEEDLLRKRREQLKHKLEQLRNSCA
Protein max (Homo sapiens), sequence (P61244 whole entry): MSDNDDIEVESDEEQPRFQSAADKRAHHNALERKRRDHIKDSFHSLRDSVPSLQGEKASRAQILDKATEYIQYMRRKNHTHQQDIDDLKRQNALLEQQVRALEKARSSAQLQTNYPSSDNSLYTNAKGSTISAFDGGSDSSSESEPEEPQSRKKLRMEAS

Row | Compound | solubility [1] [µM] | Activity [2] [%] | Activity (c-Myc/Max (Homo sapiens) [3]) | Activity [4] | Activity [5] | inhibition (c-Myc/Max (Homo sapiens) [6]) | Activity (dsDNA) | also measured
1 | N#Cc1ccc(-c2cc(-c3ccc(C(N)=O)cc3)nc(-c3cc[n+]([O-])cc3)n2)cc1 | 25 (≈ 9.84 µg/mL) | 0 | inactive | inactive | inactive | inactive | inactive | 
2 | COc1ccc(-c2cc(-c3ccc(C(N)=O)cc3)nc(-c3ccccc3)n2)cc1 | < 1 | 0 | inactive | inactive | inactive | inactive | inactive | 
3 | NC(=O)c1ccc(-c2cc(-c3ccc(-c4nccs4)cc3)nc(-c3ccco3)c2)cc1 |  | 97 | inactive | inactive | inactive | Active | inactive | Stability [7]: 84.31%; Stability [8]: 80.8%; Stability [9]: 74.39%; Stability [10]: 67.5%; Stability [11]: 62.23%; AUC(0-inf) [12]: 44000 ng·h/mL; AUMC (Mus musculus): 190000 ng·h/mL; MRT [13]: 4.3 h; clearance [14]: 3.8 mL/min/kg
4 | NC(=O)c1ccc(-c2cc(-c3ccc(-c4cnco4)cc3)nc(-c3ccco3)c2)cc1 | 15 (≈ 6.11 µg/mL) | 154 | inactive | inactive | inactive | Active | inactive | 
5 | CS(=O)(=O)NC(=O)c1ccc(-c2cc(-c3ccc(C#N)cc3)nc(-c3ccco3)c2)cc1 | 32 (≈ 14.2 µg/mL) | 76 | inactive | inactive | inactive | Active | inactive | 
6 | c1coc(-c2cc(-c3nccs3)cc(-c3ccc(-c4nccs4)cc3)n2)c1 | < 1 | 188 | inactive | inactive | inactive | Active | inactive | 
7 | NC(=O)c1ccc(-c2cc(-c3ccc([N+](=O)[O-])cc3)nc(-c3ccco3)c2)cc1 | 8 (≈ 3.08 µg/mL) |  |  | inactive | inactive |  | inactive | Stability [7]: 49.69%; Stability [8]: 31.47%; Stability [9]: 25.88%; Stability [10]: 20.91%; Stability [11]: 22%; half-life [15]: 1 h; AUC(0-inf) [12]: 1450 ng·h/mL; AUMC (Mus musculus): 1360 ng·h/mL; MRT [13]: 0.94 h; Vd [16]: 6.44 L/kg; clearance [14]: 115 mL/min/kg; half-life [17]: 1.6 h; AUC(0-inf) [18]: 258 ng·h/mL; AUMC (Rattus norvegicus): 427 ng·h/mL; MRT [19]: 1.7 h; clearance [20]: 65 mL/min/kg
8 | N#Cc1ccc(-c2cc(-c3ccc(-c4nnn[nH]4)cc3)cc(-c3ccco3)n2)cc1 | 18 (≈ 7.03 µg/mL) | 92 | inactive | inactive | inactive | Active | inactive | 

Second part, led by results:

Row | solubility [1] [µM] | Activity [2] [%] | Activity (c-Myc/Max (Homo sapiens) [3]) | Activity [4] | Activity [5] | inhibition (c-Myc/Max (Homo sapiens) [6]) | Activity (dsDNA) | Compound | also measured
9 | 500 (≈ 190 µg/mL) | 0 | inactive | inactive | inactive | inactive | inactive | N#Cc1ccc(-c2cc(-c3ccc(C(=O)NN)cc3)cc(-c3ccco3)n2)cc1 | 
10 | 64 (≈ 24.5 µg/mL) | 79 | inactive | inactive | inactive | Active | inactive | N#Cc1ccc(-c2cc(-c3ccc(C(N)=O)cc3)cc(-c3cncs3)n2)cc1 | 
11 | 8 (≈ 2.93 µg/mL) | 66 | inactive | inactive | inactive | Active | inactive | N#Cc1ccc(-c2cc(-c3ccc(C(N)=O)cc3)nc(-c3ccco3)n2)cc1 | 
12 | 32 (≈ 12.2 µg/mL) | 55 | inactive | inactive | inactive | Active | inactive | Cn1nncc1-c1cc(-c2ccc(C(N)=O)cc2)cc(-c2ccc(C#N)cc2)n1 | 
13 | 8 (≈ 3.04 µg/mL) | 41 | inactive | inactive | inactive | Active | inactive | Cn1ccnc1-c1cc(-c2ccc(C(N)=O)cc2)cc(-c2ccc(C#N)cc2)n1 | 
14 | 10 (≈ 3.65 µg/mL) | 106 | inactive | inactive | inactive | Active | inactive | N#Cc1ccc(-c2cc(-c3ccc(C(N)=O)cc3)cc(-c3ccco3)n2)cc1 | 
15 | 25 (≈ 9.49 µg/mL) | 3.2 | inactive | inactive | inactive | Active | inactive | CNC(=O)c1ccc(-c2cc(-c3ccc(C#N)cc3)nc(-c3ccco3)c2)cc1 | 
16 | 250 (≈ 91.6 µg/mL) | 0 | inactive | inactive | inactive | inactive | inactive | N#Cc1ccc(-c2cc(-c3ccc(C(N)=O)cc3)cc(-c3cnco3)n2)cc1 | 
17 | 2 (≈ 0.787 µg/mL) | 0 | inactive | inactive | inactive | inactive | inactive | N#Cc1ccc(-c2cc(-c3ccc(C(N)=O)cc3)cc(-c3cccc(F)c3)n2)cc1 | 
